Bioassay records from PubChem.
PglD DTNB = C. jejuni PglD acetyltransferase inhibitors, primary screen, biochemical, DTNB colorimetric, single point. actives 0.098% (n = 360,000). AID 602405, 2012. UDP-N-acetylbacillosamine N-acetyltransferase PglD (Campylobacter jejuni). inhibition, % at 12.5 µM. purified PglD enzyme, DTNB colorimetric CoA detection; in the data active = inhibition above about 16%, passing the limit was not always enough; inconclusive = no clear call, values can overlap the other calls
PGC1a acetyl inh = inhibitors of PGC1a acetylation signal, primary screen, cell-based, U2OS, AlphaScreen, inhibitor mode | AlphaScreen anti-acetyl-lysine; with virally co-expressed GCN5 acetyltransferase | inhibition, % at 15.6 µM | actives 0.17% (n = 350,000) | AID 651687, 2012;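 active = every replicate shows inhibition of at least 40%; inconclusive = mean inhibition at least 40% but some replicate below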;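 note: 0% = neutral control wells and 100% = positive control wells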
Vif inh = HIV Vif self-association inhibitors, primary screen, imaging, HEK293T, single point; HEK293T cells, Vif self-association by quenched fluorescence, 24 h; actives 0.35% (n = 340,000); inhibition, % at 7.49 µM; AID 602346, 2012; in the data active = inhibition above about 50%, passing the limit was not always enough; inconclusive = no clear call, values can overlap the other calls; inactive = below about 31%
FGF22 binding = binders of human FGF22 protein, primary screen, FGF22 synaptogenesis inhibitor project, biophysical, thermal shift, single point. actives 1.5% (n = 340,000). activity (Tm shift, normalised), % at 9.99 µM. AID 651658, 2012. Fibroblast growth factor 22 (Homo sapiens), Q9HCT0. recombinant FGF22 thermal shift, SYPRO orange fluorescence; percent of sucrose octasulfate shift, DMSO zero;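 active = mean Tm shift, scaled 0 neutral to 100 positive control, at about 1.3% or above, every replicate too, limit read from the data; inconclusive = no clear call, values can overlap the other calls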
Target sequence (Q9HCT0 whole entry, looked up): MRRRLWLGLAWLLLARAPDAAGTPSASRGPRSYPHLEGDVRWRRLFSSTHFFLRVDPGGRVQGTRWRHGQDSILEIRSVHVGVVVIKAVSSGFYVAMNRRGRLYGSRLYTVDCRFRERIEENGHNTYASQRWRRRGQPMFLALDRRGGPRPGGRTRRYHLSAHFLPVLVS
Cneo AK release = Cryptococcus neoformans cell lysis inducers, primary screen, AK release luminescence, single concentration; C. neoformans lysis, adenylate kinase release luminescence, 4 h; normalised: neutral wells 0, clomiphene wells 100; lysis activity, % at 15 µM; actives 0.2% (n = 360,000);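 active = mean lysis activity across replicates of at least 80%, whatever share of replicates individually reach that level; inactive = mean lysis activity below 80%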
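read-out = cell lysis signal | test system = log-phase Cryptococcus neoformans yeast cells | input = cells at 5 × 10^6 per mL | medium = fresh YPD growth medium | signal = luminescent adenylate kinase detection reagent | timing = 4 h at 37 °C static, read 1 h later | dosing = single dose | controls = Clomiphene as positive lysis control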
Ecoli rRNA inh = reduced GFP signal of wild-type E. coli, primary screen, bacterial rRNA inhibitor project, GFP/RFP fluorescence, OD600, single point; E. coli WT GFP vs humanized-ribosome RFP mutants, 24 h; hits give low values; DMSO median 0, no signal -100; GFP signal change (wild-type ribosome), % (no concentration beside the values); actives 1.6% (n = 350,000);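 active = significant combined selectivity score with lowered wild-type GFP, culture density cut under 30%, mutant RFP and density less affected; inactive = any of these conditions unmet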
AID977621 = growth inhibition of wild-type GFP E. coli, dose response, H69 mutant RFP, cherry-pick; AID 977621, 2014; E. coli wild-type GFP strain growth, fluorescence, 24 h; activity change, negative = inhibition at 50 µM; 1,900 tested, under 10 active; shares compounds with Ecoli rRNA inh;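 active = Wild-type ribosome reporter drop at least double the humanized mutant ribosome reporter drop, growth loss under a set limit; inconclusive = no clear call, values can overlap the other calls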;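 note: wild-type GFP and H69 mutant RFP strains grown together 50/50 in each well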
AID977628 = E. coli growth inhibition, wild-type GFP versus h24 humanized RFP strain, dose response, h24 mutant RFP vs wild-type GFP, cherry-pick | shares compounds with Ecoli rRNA inh | E. coli WT GFP strain growth, fluorescence, 24 h | activity change, negative = inhibition at 50 µM | 1,900 tested, under 10 active | AID 977628, 2014;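 active = compound lowering the normal-ribosome reporter at least twice as much as the humanized-ribosome reporter, growth loss under a set limit; inconclusive = no clear call, values can overlap the other calls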;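 note: wild-type GFP and h24 humanized RFP strains co-cultured 1 to 1 per well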
* hit, by the source's call; ? = inconclusive; nt = no result shown; ! = a repeat was not active. The list is not random: actives were taken first. Their share in the collection is about 2.9%.

SMILES	PglD DTNB	PGC1a acetyl inh	Vif inh	FGF22 binding	Cneo AK release	Ecoli rRNA inh	AID977621	AID977628
CCOc1ccccc1NC(=O)c1cc(SC)ccc1Cl	9	nt	12	0	-1	-30*	-13	-7.5
Cc1cc(NC(=O)c2ccc3[nH]c(C)c(C)c3c2)ccn1	3	-7	-12	0	-1	-18	nt	nt
CCCc1cn(CC[C@H]2CC[C@@H](NC(=O)C3CCCC3)[C@H](CO)O2)nn1	8	3	nt	0	-4	3	nt	nt
O=C(COC(=O)c1cccnc1Cl)Nc1cccc(S(=O)(=O)N2CCOCC2)c1	3	9	-5	0	1	-1	nt	nt
Brc1ccccc1Cn1c(-c2cncs2)nc2ccccc21	-3	-7	nt	0	4	-9.4*	-1.9	-11
C[C@H](CO)N1C[C@H](C)[C@H](CN(C)C(=O)Nc2ccc3c(c2)OCO3)Oc2c(NC(=O)Nc3ccccc3)cccc2C1=O	4	5	nt	0	-4	-22*	-11	?
CC1CCC2(CC1)SCC(=O)N2c1ccc(F)cc1 (stereo not given)	nt	11	0	0	nt	-19*	-3	-8.2
Cc1ccc(CNS(=O)(=O)c2ccc3c(c2)NC(=O)CS3)cc1	3	2	-4	0	7	-20*	?	nt
CC1CCCN(C(=O)c2ccc3c(=O)n(C4CCCC4)c(=S)[nH]c3c2)C1 (stereo not given)	-2	-4	-4	0	17	15	nt	nt
CCN(Cc1ccccc1)C(=O)COC(=O)c1cc(Cl)nc(Cl)c1	nt	11	-8	0	nt	-35*	-18	-4.4
COc1ccc(Cc2c(-c3cccc(Cl)c3)nc3ccc(Cl)cn23)c(C)c1	6	-4	nt	0	1	-19*	?	-10
Nc1cc([N+](=O)[O-])ccc1O	nt	nt	1	0	nt	4	nt	nt
COc1ccc(CNC(=O)c2cc3c(s2)CN(Cc2ccccc2)C3)cc1	nt	15	0	0	nt	-22*	-20	nt
COc1ccc(CNC(=S)Nc2cc(C)cc(C)c2)cc1	-1	6	nt	nt	15	nt	nt	nt
CC(=O)NCCc1nc2ccccc2n1CCOc1ccccc1	4	-5	-4	0	1	0	nt	nt
COc1cccc(NC(=O)c2ccc(NCCCN3CC(C)CC(C)C3)c([N+](=O)[O-])c2)c1 (stereo not given)	nt	-17	0	0	nt	-46*	?	-5.1
C[C@@H]1CN([C@H](C)CO)C(=O)c2cccc(NC(=O)c3cnccn3)c2O[C@H]1CN(C)S(=O)(=O)c1cccs1	0	11	nt	0	-1	-1	nt	nt
COC(=O)c1ccc2nc(-c3ccc(F)cc3)c(Cc3cccc(F)c3)n2c1	nt	nt	nt	0	nt	-24*	-3.1	-6
CCc1nnc(N/N=C/c2cccs2)n1N	-1	6	-3	nt	1	nt	nt	nt
Cc1ccc(OCC(O)CN2CCN(c3ccccn3)CC2)c(C)c1 (stereo not given)	nt	-3	1	0	nt	-17*	nt	?
C[C@@H]1CN([C@H](C)CO)C(=O)CCCn2nncc2CO[C@@H]1CN(C)C(=O)Nc1ccc(C(F)(F)F)cc1	5	-4	nt	0	0	-18*	-15	?
